Calls of active or inactive are those of the source.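 How the source made its calls: active means peak inhibition of the KCNQ2 potassium channel above 30% at some tested dose, plus a fitted dose response curve; inactive means no inhibition at any dose, or no curve.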

Potassium voltage-gated channel subfamily KQT member 2 (Rattus norvegicus), sequence (O88943 whole entry, looked up): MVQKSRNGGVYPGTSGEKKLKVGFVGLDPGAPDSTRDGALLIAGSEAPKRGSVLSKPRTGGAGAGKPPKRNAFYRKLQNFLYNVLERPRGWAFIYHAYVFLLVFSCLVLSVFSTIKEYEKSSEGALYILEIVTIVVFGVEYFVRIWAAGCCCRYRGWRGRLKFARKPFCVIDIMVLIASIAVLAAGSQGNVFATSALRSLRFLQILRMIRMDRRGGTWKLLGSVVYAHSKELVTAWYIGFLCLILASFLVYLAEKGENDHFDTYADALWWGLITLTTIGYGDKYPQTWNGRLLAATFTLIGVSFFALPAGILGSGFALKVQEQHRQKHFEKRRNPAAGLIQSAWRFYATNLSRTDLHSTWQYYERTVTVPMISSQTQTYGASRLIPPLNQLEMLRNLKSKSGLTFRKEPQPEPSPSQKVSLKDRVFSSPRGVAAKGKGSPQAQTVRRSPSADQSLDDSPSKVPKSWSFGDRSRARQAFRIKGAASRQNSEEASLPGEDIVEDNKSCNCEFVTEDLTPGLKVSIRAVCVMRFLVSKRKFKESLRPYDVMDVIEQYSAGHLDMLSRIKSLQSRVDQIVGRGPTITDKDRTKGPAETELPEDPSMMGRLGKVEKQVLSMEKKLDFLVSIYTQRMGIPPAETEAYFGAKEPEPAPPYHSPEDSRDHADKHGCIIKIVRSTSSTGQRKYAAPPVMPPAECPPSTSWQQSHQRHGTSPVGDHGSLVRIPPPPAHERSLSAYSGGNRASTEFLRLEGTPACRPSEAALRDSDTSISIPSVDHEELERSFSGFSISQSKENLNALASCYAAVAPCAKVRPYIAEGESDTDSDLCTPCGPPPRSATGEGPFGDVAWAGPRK

The target of the first experiment is Potassium voltage-gated channel subfamily KQT member 2 (Rattus norvegicus) (UniProt O88943). The experiment in a line: rat KCNQ2 channel inhibition, SAR follow-up, selectivity assay for KCNK9 inhibitor project, cell-based, FluxOR thallium flux, CRC set 3 (AID 588798). The following applies: KCNQ2-expressing cells, FluxOR thallium flux fluorescence. The procedure, abridged:
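Schedule: 90 min dye load, 20 min compound exposure, room temperature. Assay system: KCNQ2-expressing CHO cells. Replication: duplicate or more. Compound dosing: concentration-response series. Evaluation: normalised fluorescence change ratio and IC50. Detection: kinetic thallium-flux fluorescence with FluxOR dye, 10 s baseline, 110 s post-stimulus.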
With `CC(C1CC2CCC1C2)n1c(SCc2ccccc2)nnc1-c1ccco1` (stereo not drawn), the half-inhibitory concentration (IC50) (as a rule, the concentration that inhibits the measured activity by half) was 18 µM.

The same experiment, now with this note: KCNQ2-expressing cells, FluxOR thallium flux fluorescence; at 30 µM (top of the series).
Turning to `CC(C1CC2CCC1C2)n1c(-c2cccnc2)n[nH]c1=S` (stereo not drawn), the “thallium flux ratio, lower = inhibition” value was “inactive”.
Turning to `CC(CCC1CCCC1)n1c(-c2ccco2)n[nH]c1=S` (stereo not drawn), the “thallium flux ratio, lower = inhibition” value is “inactive”.
Take `CC(C1CC2CCC1C2)n1c(-c2ccco2)n[nH]c1=S` (stereo not drawn): the “thallium flux ratio, lower = inhibition” value is “inactive”.
On the same count and under the same terms, as for `CC(C1CC2CCC1C2)n1c(SCC#N)nnc1-c1cccs1` (stereo not drawn), the entry is “inactive”.
For `CC(NC(=O)c1ccco1)C1CC2CCC1C2` (stereo not drawn), the “thallium flux ratio, lower = inhibition” value is “inactive”.
Still for that read-out and setting: the same measure for `C[C@H](C1CCCCC1)n1c(-c2ccco2)n[nH]c1=S`: “inactive”; for `CC(CC1CC2CCC1C2)n1c(-c2ccco2)n[nH]c1=S` (stereo not drawn): “inactive”.
Take `CC(C1CC2CCC1C2)n1c(SCC(=O)c2ccc(Cl)c(Cl)c2)nnc1-c1ccco1` (stereo not drawn): the “thallium flux ratio, lower = inhibition” value is “inactive”.
In the case of `CC(C1CC2CCC1C2)n1c(SCC(=O)c2ccccc2)nnc1-c1ccco1` (stereo not drawn), the “thallium flux ratio, lower = inhibition” value was “inactive”.
In the case of `CC(C1CC2CCC1C2)n1c(-c2ccccc2F)n[nH]c1=S` (stereo not drawn), the “thallium flux ratio, lower = inhibition” value was “inactive”.
Still for that read-out and setting: the same measure for `CC(C1CC2CCC1C2)n1cnnc1-c1ccco1` (stereo not drawn): “inactive”; for `C[C@@H](C1CCCCC1)n1c(-c2ccco2)n[nH]c1=S`: “inactive”.
Turning to `CC(C1C2CCC1CC2)n1c(-c2ccco2)n[nH]c1=S` (stereo not drawn), the “thallium flux ratio, lower = inhibition” value was “inactive”.
`CC(C1CC2CCC1C2)n1c(-c2ccncc2)n[nH]c1=S` (stereo not drawn): the “thallium flux ratio, lower = inhibition” value was “inactive”.
Turning to `COc1ccccc1C(=O)Nc1cccc(NC(=O)c2cccc3ccccc23)c1`, the “thallium flux ratio, lower = inhibition” value is “inactive”.
Same read-out and setting: the same measure for `CC(C1CC2CCC1C2)N(C)C(=O)c1ccco1` (stereo not drawn): “inactive”; for `CC(C)Oc1ccccc1C(=O)Nc1cccc(NC(=O)c2ccccc2OC(F)(F)F)c1`: “inactive”.
The same measure, in the same setting: the same measure for `COc1cccc(-c2nnc(S(C)(=O)=O)n2C(C)C2CC3CCC2C3)c1` (stereo not drawn): “inactive”; for `COc1cc(OC)cc(-c2n[nH]c(=S)n2C(C)C2CC3CCC2C3)c1` (stereo not drawn): “inactive”.
As for `COc1ccc(CCSc2nnc(-c3ccco3)n2C(C)C2CC3CCC2C3)cc1OC` (stereo not drawn), the “thallium flux ratio, lower = inhibition” value is “inactive”.
Still for that read-out and setting: the same measure for `S=c1[nH]nc(-c2ccco2)n1CC1CC2CCC1C2` (stereo not drawn): “inactive”; for `CSc1nnc(-c2ccco2)n1C(C)C1CC2CCC1C2` (stereo not drawn): “inactive”.
Still for that read-out and setting: as for `CC(C1CC2CCC1C2)n1c(-c2cccc(N(C)C)c2)n[nH]c1=S` (stereo not drawn), the entry is “inactive”.
Still for that read-out and setting: as for `CC(C1CC2CCC1C2)n1c(-c2cccc(F)c2)n[nH]c1=S` (stereo not drawn), the entry is “inactive”.
In the case of `CC(C1CC2CCC1C2)n1c(-c2cccn2C)n[nH]c1=S` (stereo not drawn), the “thallium flux ratio, lower = inhibition” value is “inactive”.
As for `COc1ccc(C(=O)CSc2nnc(-c3ccco3)n2C(C)C2CC3CCC2C3)cc1OC` (stereo not drawn), the “thallium flux ratio, lower = inhibition” value is “inactive”.
Consider `CC(C1CC2CCC1C2)n1c(-c2cccs2)n[nH]c1=S` (stereo not drawn), for which the “thallium flux ratio, lower = inhibition” value was “inactive”.
Take `CC(C1CC2CCC1C2)n1c(-c2ccccn2)n[nH]c1=S` (stereo not drawn): the “thallium flux ratio, lower = inhibition” value is “inactive”.
Same read-out and setting: the same measure for `CC(C)c1ccccc1C(=O)Nc1cccc(NC(=O)c2ccccc2OC(F)(F)F)c1`: “inactive”.
For `CC(c1cccc2ccccc12)n1c(-c2ccco2)n[nH]c1=S` (stereo not drawn), the “thallium flux ratio, lower = inhibition” value was “inactive”.
For the compound `COc1ccccc1C(=O)Nc1cc(NC(=O)c2ccccc2C(C)C)ccc1F`, the “thallium flux ratio, lower = inhibition” value is “inactive”.
Same read-out and setting: as for `CC(C1CC2CCC1C2)n1c(-c2ccco2)n[nH]c1=O` (stereo not drawn), the entry is “inactive”; as for `CC(C1CC2CCC1C2)n1c(-c2ccco2)nnc1C(F)(F)F` (stereo not drawn), “inactive”.
In the case of `COc1cccc(-c2n[nH]c(=S)n2C(C)C2CC3CCC2C3)c1OC` (stereo not drawn), the “thallium flux ratio, lower = inhibition” value is “inactive”.
The same measure, in the same setting: the same measure for `COc1cccc(C(=O)CSc2nnc(-c3ccco3)n2C(C)C2CC3CCC2C3)c1` (stereo not drawn): “inactive”; for `COc1ccc(C(=O)CSc2nnc(-c3ccco3)n2C(C)C2CC3CCC2C3)cc1` (stereo not drawn): “inactive”.
Still for that read-out and setting: the same measure for `CC(C1CC2CCC1C2)n1c(SCC(=O)c2ccc3c(c2)OCO3)nnc1-c1ccco1` (stereo not drawn): “inactive”; for `S=c1[nH]nc(-c2ccco2)n1C1CC2CCC1C2` (stereo not drawn): “inactive”.
Regarding `CC(C1CCCCC1)n1c(-c2ccco2)n[nH]c1=S` (stereo not drawn), the “thallium flux ratio, lower = inhibition” value is “inactive”.
Still for that read-out and setting: as for `CC(C1CC2CCC1C2)n1c(-c2ccc(N(C)C)cc2)n[nH]c1=S` (stereo not drawn), the entry is “inactive”; as for `COc1cccc(Cc2n[nH]c(=S)n2C(C)C2CC3CCC2C3)c1` (stereo not drawn), “inactive”; as for `CC(C1CC2CCC1C2)n1c(SC(F)F)nnc1-c1ccco1` (stereo not drawn), “inactive”.

(Values after PubChem BioAssay AID588798 (Johns Hopkins Ion Channel Center, 2011).)
